Screening data as filed in PubChem.
Rows were chosen to be rich in hits. Some 1.8% of all compounds tested hit in one or more screens of this group.
ATG4B inh: blocks human ATG4B protease cleavage of LC3 substrate; ATG4B cleavage of LC3-PLA2, NBD-HPC fluorescence, 1 h; inhibition, % at 8.33 µM; hit rate 0.51% among 340,000; in the data active = inhibition above about 40%
HDAC3 inhib: blocks human histone deacetylase 3 | recombinant HDAC3, fluorogenic peptide/trypsin coupled, fluorescence | hit rate 0.15% among 320,000 | O15379 | AID 2718 | inhibition, % at 8.3 µM; in the data active = inhibition above about 26%, passing the limit was not always enough; inconclusive = no clear call, values can overlap the other calls
AI-2 QS modul: modulators of Vibrio harveyi AI-2 quorum sensing system | Vibrio harveyi JMH597 AI-2 luminescence/OD600 ratio, 9 h; active compounds read low; strain lacks LuxN and CqsS sensors; 0 = neutral-control median | activity change, % at 7.5 µM | hit rate 0.4% among 300,000 | AID 2094; in the data active = activity change below about -75%, passing the limit was not always enough; inconclusive = no clear call, values can overlap the other calls;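 note: luminescence divided by OD600 gain over 9 h not by final OD600 alone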
Bfl-1 A1 inh: inhibitors of the anti-apoptotic protein A1, read as caspase activation. MEF A1-2A-BIM cells, Caspase-Glo 3/7 luminescence, 3 h; percent of clofoctol response, vehicle zero. caspase activation, % (test concentration not listed). hit rate 0.066% among 330,000. AID 2462;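 active = over half of replicate activation scores above 10%, or exactly half above 10 with the replicate mean above 10; inconclusive = replicate mean below 10 yet half the replicates above 10; inactive = over half of replicates below 10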
HKDC1 inh: blocks human hexokinase HKDC1 activity; AID 493160; recombinant HKDC1, G6PDH/diaphorase resazurin coupled fluorescence; inhibition, % at 20 µM; Q2TB90; hit rate 0.16% among 340,000;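 active = inhibition above about 35% when tested at 20 µM, limit read from the data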;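 note: plate controls were DMSO wells with enzyme for no effect and DMSO wells lacking enzyme for full effect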
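Assay system: in-house recombinant HK5 (HKDC1) enzyme. Input: HKDC1 at 5 µg/mL. Medium: Tris pH 8.0 buffer with MgCl2, Tween-20, BSA, BME. Dosing: single 20 µM dose. Schedule: 90 min reaction incubation at room temperature, dark. Signal: resazurin-to-resorufin fluorescence via G6PDH and diaphorase coupling, 525/613 nm. Controls: DMSO-enzyme wells negative, buffer-substituted wells positive.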
LANA-H2A inh: blocks KSHV LANA binding to histone H2A/H2B | inhibition, % (test concentration not listed) | hit rate 0.6% among 320,000 | Q9QR71 | cell-free LANA-H2A/H2B peptide, fluorescence polarization; in the data active = inhibition mostly above about 10%, no sharp cut-off; inactive = mostly below about 6.7%
JMH597 growth rt: retest Vibrio harveyi JMH597 growth inhibition. shares compounds with AI-2 QS modul. OD600 absorbance, 9 h; lacks LuxN and CqsS sensors. growth inhibition, % at 7.5 µM. hit rate 1% among 750;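 active = every replicate shows growth inhibition above 50%; inconclusive = at least half, but not all, replicates pass that cutoff; inactive = fewer than half of replicates pass it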
BB721 const-QS lum: retest counter-screen: luminescence loss in constitutive-on quorum sensing strain BB721. hit rate 95% among 750. inhibition, % at 7.5 µM. Vibrio harveyi BB721 luminescence, 9 h. shares compounds with AI-2 QS modul;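 active = inhibition above about 80% in every replicate, not just on average, limit read from the data; inconclusive = at least half of replicates past the limit, but not all; inactive = fewer than half of replicates past the limit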
BB721 growth rt: retest Vibrio harveyi BB721 growth inhibition | shares compounds with AI-2 QS modul | OD600 absorbance, 9 h | growth inhibition, % at 7.5 µM | hit rate 3% among 750;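 active = every replicate shows growth inhibition above 50%; inconclusive = at least half but not all replicates above 50% inhibition; inactive = under half of replicates above 50% inhibition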
AI-2 QS JMH597: Vibrio harveyi AI-2 signaling luminescence modulation – JMH597 strain, confirmation; shares compounds with AI-2 QS modul; Vibrio harveyi JMH597 AI-2 quorum sensing luminescence, 9 h; luxN and CqsS knockout, AI-2 only; inhibition, % at 7.5 µM; hit rate 97% among 750; AID 2736;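 active = every replicate shows more than 75% inhibition of signal versus neutral control wells; inconclusive = half to three quarters of replicates exceed 75% inhibition; inactive = fewer than half of replicates exceed 75% inhibition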
HKDC1 act conf2: confirmation of human HKDC1 activators. inhibition, % at 20 µM. hit rate 14% among 740. shares compounds with HKDC1 inh. recombinant HKDC1, G6PDH/diaphorase resazurin fluorescence; active compounds read low;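 active = inhibition at or below a set negative limit, negative inhibition meaning the enzyme was activated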
* = called active by the depositor; ? = inconclusive; / = no result shown.

SMILES | ATG4B inh | HDAC3 inhib | AI-2 QS modul | Bfl-1 A1 inh | HKDC1 inh | LANA-H2A inh | HKDC1 act conf2 | others
COc1cc2c(cc1OC)-c1c(OC)c(OC)c(OC)c3ccnc(c13)C2=O | -18.9 | 3.3 | 11.7 | 0.7 | 49.5* | 7.5 | 57.5
CN1CCc2cc(O)cc3c2[C@H]1Cc1ccc(O)c(O)c1-3 | -6.7 | 6.3 | 14.4 | -0.3 | 0.8 | -2.6 | /
Cc1ccc(O)c(CN2CCN(c3ccccc3)CC2)c1 | -8.3 | -1.2 | -79.4* | 1.1 | -0.8 | -9.1 | / | JMH597 growth rt=7.7;BB721 const-QS lum=85.3*;BB721 growth rt=-18.7;AI-2 QS JMH597=90.7*
Cc1cc(/C=C2\C(=O)NC(=O)N(c3ccccc3F)C2=O)c(C)n1-c1cc(C(=O)O)cc(C(=O)O)c1 | -4.9 | 5.4 | 16.7 | 0.1 | 2.3 | 1.5 | /
Cc1cc(C)[n+](CCCC[n+]2c(C)cc(C)cc2C)c(C)c1 | -1.7 | 9.8 | 26.9 | -0.4 | -3.6 | -0.5 | /
COC(=O)C1=C(c2ccc(S(C)(=O)=O)cc2)C[C@@H]2CC[C@H]1N2C(=O)NC1CCCCC1 | 4.7 | 6.6 | 4.3 | -1.1 | -3.1 | -1.2 | /
CCOC(=O)c1c(-n2c(C)cc(C=C3C(=O)NC(=O)NC3=O)c2C)sc2c1CCCC2 | 1.5 | -1.6 | 37.3 | 0.2 | 41.4* | 10.3 | 30.1
O=C(c1cc2cc(Br)ccc2[nH]1)N1CCC2(CC1)OCCO2 | -1.9 | -6.2 | ? | 0.1 | 3.6 | -1.4 | / | JMH597 growth rt=-3.9;BB721 const-QS lum=94.3*;BB721 growth rt=-1.0;AI-2 QS JMH597=96.2*
COC(=O)C1=C(c2cccc(C#N)c2)C[C@@H]2CC[C@H]1N2C(=O)NCC1CC1 | 0.1 | -0.4 | / | 0.1 | -1.8 | 0.4 | /
CCCCCc1nc2c(c(=O)c3ccccc3n2C)c(=O)n1C1CCCCCC1 | -6.0 | -6.2 | 36.5 | 0.2 | 30.7 | 5.6 | 17.4
COC(=O)C1=C(c2ccc(-c3ccccc3)c(F)c2)C[C@@H]2CC[C@H]1N2C(=O)NC1CC1 | 1.8 | 5.4 | / | 0.0 | 0.2 | 5.2 | /
Cc1ncc(CNC(=O)N(CCCl)N=O)c(N)n1 | 2.5 | -4.4 | / | -0.1 | -2.0 | 1.5 | /
Cc1ccc(N2C(=O)NC(=O)/C(=C/c3ccoc3)C2=O)cc1 | 11.3 | / | / | / | 39.2* | / | -3.1
CCN(CC)C(=O)c1ccc(NC(=O)Cn2nc(C)c3ccccc3c2=O)cc1 | 0.4 | 2.1 | -87.5* | 2.2 | 0.0 | 3.1 | / | JMH597 growth rt=-2.8;BB721 const-QS lum=93.9*;BB721 growth rt=-11.5;AI-2 QS JMH597=96.0*
Cc1cccc(N2C(=O)NC(=O)/C(=C\c3cc(C)n(-c4sc5c(c4C#N)CCCC5)c3C)C2=O)c1C | 10.9 | / | 34.7 | 0.1 | 72.4* | 2.3 | 54.9
COC1=CC2[C@@H]3Cc4ccc(OC)c(O)c4[C@]2(CCN3C)CC1=O (stereo partly specified) | 9.5 | 0.2 | / | -0.1 | 2.7 | -7.3 | /
Cc1ccc(C(=O)c2cc(Br)ccc2N)cc1 | -11.9 | 7.9 | 11.9 | 1.2 | 1.5 | -1.2 | /
CCCCCc1nc2ccccc2c(=O)n1-c1ccccc1[N+](=O)[O-] | 12.9 | 1.8 | 23.8 | 0.3 | -6.5 | -4.7 | /
Cc1cccc(N2C(=O)NC(=O)/C(=C\c3ccc4c(c3)CCCN4Cc3ccccc3)C2=O)c1 | 1.8 | -0.1 | 21.9 | 0.1 | 44.9* | 1.9 | 45.2
CC1CC2(C)C(CCC3C2CCC2(C)C(OP(=O)(N4CC4)N4CC4)CCC32)CC1=O (stereo unspecified) | -13.8 | / | / | / | 0.6 | / | /
Cc1ccc(OP2(=O)Nc3cc(C)c(C)cc3S2)cc1 (stereo unspecified) | -1.4 | / | / | / | -40.7 | / | -22.8
